{"data": "Measured values gathered from unrelated publications", "MAL12": "Alpha-glucosidase MAL12 (MAL12, Saccharomyces cerevisiae S288c, UniProt P53341)", "note": "Protocols differ between the studies behind these lines."}
{"Compound": "CC1(C)CC[C@]2(C(=O)O)CC[C@]3(C)C(=CC[C@@H]4[C@@]5(C)CC[C@H](O[C@@H]6O[C@H](C(=O)O)[C@@H](O)[C@H](O)[C@H]6O)C(C)(C)[C@@H]5CC[C@]43C)[C@@H]2C1", "target": "MAL12", "observed": "enzyme activity", "action": "inhibitor", "IC50 [µM]": 0.69}
{"Compound": "COc1cc(C(c2c(O)c3ccccc3oc2=O)c2c(O)c3ccccc3oc2=O)ccc1OCc1cn(CC(=O)Nc2ccccc2F)nn1", "target": "MAL12", "observed": "enzyme activity", "action": "inhibitor", "method": "absorbance", "IC50 [µM]": 61.4}
{"Compound": "COc1ccc(NC(=O)Cn2cc(CSc3nc4ccccc4cc3/C=N/NC(N)=S)nn2)cc1", "target": "MAL12", "observed": "enzyme activity", "action": "inhibitor", "IC50 [µM]": 192}
{"Compound": "C[C@@H]1O[C@@H](O[C@H]2[C@H](O)[C@@H](O)[C@H](OC[C@H]3O[C@@H](OC(=O)[C@]45CCC(C)(C)C[C@H]4C4=CC[C@@H]6[C@@]7(C)CC[C@H](O[C@@H]8OC[C@H](O)[C@H](O)[C@H]8O)[C@@](C)(CO)[C@@H]7CC[C@@]6(C)[C@]4(C)CC5)[C@H](O)[C@@H](O)[C@@H]3O)O[C@@H]2CO)[C@H](O)[C@H](O)[C@H]1O", "target": "MAL12", "observed": "enzyme activity", "action": "inhibitor", "IC50 [µM]": 1.65}
{"Compound": "COc1cc(C(c2c(O)c3ccccc3oc2=O)c2c(O)c3ccccc3oc2=O)ccc1OCc1cn(CC(=O)Nc2ccc(Br)cc2)nn1", "target": "MAL12", "observed": "enzyme activity", "action": "inhibitor", "method": "absorbance", "IC50 [µM]": 81.7}
{"Compound": "C[C@@H](OC(C)(C)C)[C@H](NC(=O)OCc1ccccc1)C(=O)N[C@@H](CC1CCCCC1)C(=O)NN(CCC(N)=O)C(=O)C(Cl)Cl", "target": "Replicase polyprotein 1ab, main protease (rep, Severe acute respiratory syndrome coronavirus 2, UniProt P0DTD1)", "observed": "enzyme activity", "action": "inhibitor", "setting": "with preincubation", "IC50 [µM]": 0.068}
{"Compound": "Cc1ccc2[nH]c(=O)c(CNC3CCCCC3)cc2c1", "target": "Alpha-1A adrenergic receptor (ADRA1A, Homo sapiens, UniProt P35348, I178V)", "observed": "calcium signal", "action": "antagonist", "IC50 [µM]": 4.57}
{"Compound": "C[C@@H]1O[C@@H](O[C@H]2[C@H](O)[C@@H](O)[C@H](OC[C@H]3O[C@@H](OC(=O)[C@]45CCC(C)(C)C[C@H]4C4=CC[C@@H]6[C@@]7(C)CC[C@H](O[C@@H]8OC[C@H](O)[C@H](O)[C@H]8O)C(C)(C)[C@@H]7CC[C@@]6(C)[C@]4(C)CC5)[C@H](O)[C@@H](O)[C@@H]3O)O[C@@H]2CO)[C@H](O)[C@H](O)[C@H]1O", "target": "MAL12", "observed": "enzyme activity", "action": "inhibitor", "IC50 [µM]": 0.89}
{"Compound": "Cc1cc([N+](=O)[O-])ccc1NC(=O)Cn1cc(CSc2nc3ccccc3cc2/C=N/NC(N)=S)nn1", "target": "MAL12", "observed": "enzyme activity", "action": "inhibitor", "IC50 [µM]": 307}
{"Compound": "C[C@@H]1O[C@@H](O[C@H]2[C@H](O[C@H]3CC[C@@]4(C)[C@@H](CC[C@]5(C)[C@@H]4CC=C4[C@@H]6CC(C)(C)CC[C@]6(C(=O)O[C@@H]6O[C@H](CO[C@@H]7O[C@H](CO)[C@@H](O[C@@H]8O[C@@H](C)[C@H](O)[C@@H](O)[C@H]8O)[C@H](O)[C@H]7O)[C@@H](O)[C@H](O)[C@H]6O)CC[C@]45C)[C@]3(C)CO)OC[C@H](O)[C@@H]2O)[C@H](O)[C@H](O)[C@H]1O", "target": "MAL12", "observed": "enzyme activity", "action": "inhibitor", "IC50 [µM]": 1.78}
{"Compound": "NC(=S)N/N=C/c1cc2ccccc2nc1SCc1cn(CC(=O)Nc2ccccc2)nn1", "target": "MAL12", "observed": "enzyme activity", "action": "inhibitor", "IC50 [µM]": 379}
{"Compound": "Cc1ccc2oc(=O)cc(NCCO)c2c1", "target": "Alpha-1A adrenergic receptor (ADRA1A, Homo sapiens, UniProt P35348, M292L)", "observed": "calcium signal", "action": "antagonist", "IC50 [µM]": 692}
{"Compound": "COc1ccc(NC(=O)Cn2cc(COc3ccc(C(c4c(O)c5ccccc5oc4=O)c4c(O)c5ccccc5oc4=O)cc3OC)nn2)c(OC)c1", "target": "MAL12", "observed": "enzyme activity", "action": "inhibitor", "method": "absorbance", "IC50 [µM]": 52}
{"Compound": "NC(=S)N/N=C/c1cc2ccccc2nc1SCc1cn(CC(=O)Nc2cccc([N+](=O)[O-])c2)nn1", "target": "MAL12", "observed": "enzyme activity", "action": "inhibitor", "IC50 [µM]": 217}
